# Screening data (PubChem BioAssay)
# DDE Tn7 FP inh = inhibitors of Tn7 peptide binding to fibrin DD(E), primary screen, biochemical, fluorescence polarization, human fibrin, Tn7 probe; AID 720508, 2013; FP displacement of FITC-Tn7 peptide from fibrin DD(E); 0% = median of compound wells per plate; inhibition, % at 8.3 µM; Fibrinogen beta chain (Homo sapiens), P02675; 0.13% of 370,000 active;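 active = inhibition above the mean of compounds falling within the control limits plus 3 SD of them, cut at about 14% in these data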
# Target sequence (P02675 whole entry, looked up): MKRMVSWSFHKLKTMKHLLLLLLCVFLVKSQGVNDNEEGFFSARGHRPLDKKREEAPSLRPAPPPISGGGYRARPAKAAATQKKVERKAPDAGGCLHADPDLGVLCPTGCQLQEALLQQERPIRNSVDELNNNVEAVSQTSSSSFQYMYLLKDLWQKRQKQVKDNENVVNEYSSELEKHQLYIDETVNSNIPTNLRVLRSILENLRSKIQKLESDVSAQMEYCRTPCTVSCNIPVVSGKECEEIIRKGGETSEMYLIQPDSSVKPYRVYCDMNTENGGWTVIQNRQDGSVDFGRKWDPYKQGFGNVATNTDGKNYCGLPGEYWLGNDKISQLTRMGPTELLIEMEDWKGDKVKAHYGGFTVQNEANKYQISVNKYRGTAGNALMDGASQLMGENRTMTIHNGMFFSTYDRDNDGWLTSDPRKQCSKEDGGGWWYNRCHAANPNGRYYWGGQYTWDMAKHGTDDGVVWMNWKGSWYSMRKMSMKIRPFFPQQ
#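 Test system: human clot-derived fibrin DD(E) complex / Quantity: 2 µM final DD(E) protein / Incubation: 10 min plus 3 h, room temperature / Measured by: fluorescence polarization / Benchmarks: high control of 10 µM Aha-Tn7 peptide / Replicates: singlicate testing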
# Neddyl block = inhibitors of cullin neddylation, primary screen, biochemical, TR-FRET, uHTS, NAE and Ubc12 | NEDD8-conjugating enzyme Ubc12 (Homo sapiens) + NEDD8-activating enzyme E1 regulatory … | inhibition, % at 25 µM | 0.58% of 360,000 active; in the data active = inhibition above about 36%
# PKA-R1A act = activators of PKA-R1A holoenzyme, primary screen, biochemical, fluorescence polarization, Cy5-IP20, bovine R1A, mouse PKAc. cAMP-dependent protein kinase type I-alpha regulatory subunit (Bos taurus) + …. activation, % at 11.4 µM. 0.083% of 340,000 active. PKA-R1A dissociation; scaled: DMSO 0%, 113 µM cGMP 100%;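 active = percent activation above the mean of all tested compounds plus 3 SD, cut at about 19% in these data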;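 note: higher means more PKAc released from R1A so a rise in polarization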
# Tn6 DDE FP = inhibitors of Tn6 peptide binding to fibrin DD(E), primary screen, biochemical, fluorescence polarization, human fibrin, Tn6 probe. inhibition, % at 8.3 µM. Fibrin DD(E) TRITC-Tn6 fluorescence polarization displacement. 0.21% of 370,000 active;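 active = inhibition above a per-campaign cutoff: mean of compounds within control limits plus 3 SD, cut at about 15% in these data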
# PKA-R2B act = activators of PKA-R2B holoenzyme, primary screen, biochemical, fluorescence polarization, Cy5-IP20, human. cAMP-dependent protein kinase catalytic subunit beta (Homo sapiens) + cAMP-dependent …. PKA-R2B holoenzyme dissociation; R2B truncated from residue 108, S112A mutant; 0% DMSO only, 100% 113 µM cGMP. activation, % at 11.4 µM. 0.079% of 340,000 active. AID 504700, 2011;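 active = activation above a cutoff set at the mean over all compounds plus 3 SD, cut at about 18% in these data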;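 note: higher means more holoenzyme dissociation and a rise in polarization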
# Numbers stand for hits; – = inactive; · = not tested or not shown; + = active, no number. Rows were chosen to be rich in hits. Some 1% of all compounds tested hit in one or more screens of this group.
SMILES,DDE Tn7 FP inh,Neddyl block,PKA-R1A act,Tn6 DDE FP,PKA-R2B act
COc1cc(OC)cc(-c2csc(N3CCC(C(N)=O)CC3)n2)c1,–,·,·,–,·
CCOC(=O)C1=C(C(=O)OCC)C2N(Cc3ccccc3)c3ccccc3[C@@]23C[C@@H](C(=O)OC)N(S(=O)(=O)c2ccc(C(F)(F)F)cc2)C3=N1 (stereo partly specified),–,·,·,–,·
C[C@H](CO)N1C[C@H](C)[C@@H](CN(C)C(=O)c2ccncc2)OCc2cn(nn2)CCCC1=O,–,·,·,–,·
Cn1c(NCCN2CCCC2)nc2cc(-c3ccsc3)sc2c1=O,–,–,·,–,·
CCOC(=O)CSc1ccc2nnc(-c3ccccc3)n2n1,–,·,–,–,–
CCCCNC(=O)C[C@@H]1C(=O)N(CCc2ccc(Cl)cc2)/C2=C/CCCCC[C@@]21C(=O)OCC,–,·,·,–,·
O=C(NNC(=O)c1ccccc1-n1cccc1)c1cccnc1,–,–,–,–,–
Cc1cc(=O)oc2cc(NC(=O)C(C)Oc3ccc(F)cc3)ccc12 (stereo unspecified),–,38.7,–,–,–
C[C@H]1[C@@H](OC(=O)N2CCCC2)CC[C@@]23CCCN2C(=O)CCC[C@@H]13,–,·,·,–,·
S=C(Nc1ccc2nc(-c3ccccn3)c(-c3ccccn3)nc2c1)N1CCCCCC1,–,–,–,–,–
CN(C)C(CNC(=O)c1ccc2[nH]c(=O)c(=O)[nH]c2c1)c1ccco1 (stereo unspecified),–,52.1,–,–,–
CCOC(=O)C1=C(C)N=c2s/c(=C/c3ccc(OCC(=O)O)c(OC)c3)c(=O)n2C1c1ccc(Cl)cc1 (stereo unspecified),–,65,–,–,–
CCOC(=O)CSc1ccc2nnc(-c3cccnc3)n2n1,–,54.6,–,–,–
Cc1cc(Nc2ccccc2C(=O)O)n2ncnc2n1,–,40.2,–,–,–
O=C(CSc1nnc(-c2cccnc2)n1-c1ccccc1)Nc1ccc2c(c1)OCCO2,–,·,·,–,·
O=C1Nc2ccccc2N(C(=O)c2c(F)cccc2F)C1c1nc2ccccc2[nH]1 (stereo unspecified),–,52,·,–,·
COc1cc(C2C(C#N)=C(N)N(c3cccnc3)C3=C2C(=O)CCC3)ccc1O (stereo unspecified),–,–,–,–,–
CCCCCCCCN1C(=O)[C@@H](CC(=O)N2CCCC2)C[C@@]2(C(=O)OC)C1=C[C@H](C(C)C)O[C@@H]2C1CC1,–,·,·,–,·
CN(C)c1ccc(/C=C/c2ccc3c4ccccc4ccc3[n+]2-c2ccccc2)cc1,–,–,–,+,–
CCc1c(C)c(C#N)c2nc3ccccc3n2c1NCCOC,–,40.7,–,–,–
COc1cc(/C=C/c2cc(C(=O)O)c3ccccc3n2)ccc1OC(F)F,–,40.2,–,–,–
CCN(CC)C(=O)[C@H]1C[C@@H]2[C@H](C[C@@H](c3ccccc3)[C@H]1C)N(c1ccc(F)cc1)C(=O)N2C/C=C(\C)CCC=C(C)C,–,·,·,–,·
O=C(Nc1ccccc1)Nc1nc2ncccn2c1-c1ccc(C(F)(F)F)cc1,–,·,·,–,·
COc1ccc(Cn2c(O)c(/C=N/NC(=O)c3cccnc3)c3ccccc3c2=O)cc1,–,43,–,–,–
O=C(Nc1cccc2nsnc12)c1ccc2c(c1)OCCO2,–,46,–,–,–
SMILES,DDE Tn7 FP inh,Neddyl block,PKA-R1A act,Tn6 DDE FP,PKA-R2B act
CC(=Nc1ccccc1)c1sc2ccccc2c1O,–,44,–,–,–
COc1ccc2[nH]c3c(c2c1)CCNC3=O,–,·,–,–,–
CC[C@@]1(O)C(=O)OCc2c1cc1n(c2=O)Cc2cc3c(CN(C)C)c(O)ccc3nc2-1,30,–,–,–,–
CN(C)C(CNC(=O)c1ccc(Br)cc1)c1ccco1 (stereo unspecified),–,–,–,–,–
O=C(NCc1cccnc1)/C(=C/c1ccc(-c2cccc(C(F)(F)F)c2)o1)NC(=O)c1ccccc1,–,–,–,–,–
CCc1ccccc1N(CC(=O)NCc1ccco1)C(=O)c1snc(C(N)=O)c1N,–,39,–,–,–
